Published values from different studies.
Target: Mitogen-activated protein kinase kinase kinase 7 (MAP3K7, Homo sapiens, UniProt O43318)
Residues used in one study (O43318 1-606): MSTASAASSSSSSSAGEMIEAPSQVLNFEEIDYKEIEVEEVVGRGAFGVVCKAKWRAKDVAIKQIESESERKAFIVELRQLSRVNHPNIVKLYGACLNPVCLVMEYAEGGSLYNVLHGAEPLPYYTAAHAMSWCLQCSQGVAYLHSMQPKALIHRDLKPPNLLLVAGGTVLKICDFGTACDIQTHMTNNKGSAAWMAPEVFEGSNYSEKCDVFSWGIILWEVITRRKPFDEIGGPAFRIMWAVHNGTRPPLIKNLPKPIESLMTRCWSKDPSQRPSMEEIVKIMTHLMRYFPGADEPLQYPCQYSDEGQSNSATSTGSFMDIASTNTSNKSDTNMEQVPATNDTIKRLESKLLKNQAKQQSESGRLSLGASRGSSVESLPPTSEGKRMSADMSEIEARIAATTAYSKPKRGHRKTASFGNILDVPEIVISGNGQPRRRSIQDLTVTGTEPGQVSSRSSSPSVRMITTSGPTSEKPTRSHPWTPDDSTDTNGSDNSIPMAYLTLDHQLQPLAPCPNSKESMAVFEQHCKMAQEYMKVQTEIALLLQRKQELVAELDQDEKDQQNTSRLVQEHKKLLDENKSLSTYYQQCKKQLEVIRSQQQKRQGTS

| SMILES | test | setting | endpoint | value |
| --- | --- | --- | --- | --- |
| Cc1ccc(Nc2nccc(N(C)c3ccc4c(C)n(C)nc4c3)n2)cc1S(N)(=O)=O | enzyme activity, inhibitor | 10 µM | inhibition | -4% |
| COc1cccc2c(NCc3ccccc3)nc(-n3c(N)nc4ccccc43)nc12 | target engagement in cells, inhibitor, chemoproteomics | 20 mM | inhibition | -6.3% |
| CC(C)c1ccc(NC(=O)c2cccs2)c(-c2nc3ccccc3[nH]c2=O)c1 | enzyme activity, inhibitor | 1 µM | activity vs control | 106% |
| COc1ccc2cc(OCC3(C(=O)O)CN(C(=O)c4ccc(F)cc4)C3)ccc2c1 | cell-free assay, competition with immobilised ligand | 1 µM | remaining binding | 96% |
| COc1cc(Nc2cnc(C#N)c(O[C@H](C)CN(C)C)n2)ncc1-c1cnn(C)c1 | enzyme activity, inhibitor, radiometric | 1 µM | remaining activity | 97% |
| CCN(CC)CCNC(=O)c1c(C)[nH]c(/C=C2\C(=O)Nc3ccc(F)cc32)c1C | enzyme activity, inhibitor | 0.3 µM | inhibition | 52% |
| Cc1cnc(NC2CCOCC2)nc1-n1cnc(C(=O)NC(CN)c2cc(F)cc(Cl)c2)c1 (stereo not drawn) | enzyme activity, inhibitor, radiometric | 1 µM | remaining activity | 98% |
| CN(C(=O)c1ccccc1)c1cc(N(C)c2ccc3c(c2)CCc2ccc(C(=O)NCCN4CCOCC4)cc2C3=O)ccc1F | cell-free assay, competition with immobilised ligand | 1 µM | remaining binding | 100% |
| N[C@@H]1CCN(c2nccc(-c3cnn4ncccc34)n2)C1 | binding | 1 µM | remaining binding | 91% |
| Cn1c(=O)n(-c2ccc(C(C)(C)C#N)cc2)c2c3cc(-c4cnc5ccccc5c4)ccc3ncc21 | enzyme activity, inhibitor | 10 µM | remaining activity | 67% |
| Cc1cc(-n2nc(Cc3cc(F)cc(C(F)(F)F)c3)nc2C)ccc1C(N)=O | cell-free assay, competition with immobilised ligand | 1 µM | remaining binding | 100% |
| N#CCCc1ccc2c(c1)-c1[nH]c3ccc([N+](=O)[O-])cc3c1CC(=O)N2 | cell-free assay | 0.5 µM | remaining signal | 38.1% |
| O=C(NC[C@@H]1[C@H]2CN(C(=O)OCc3cc(C(F)(F)F)cc(C(F)(F)F)c3)C[C@@H]12)c1ccc2[nH]nnc2c1 | cell-free assay, competition with immobilised ligand | 1 µM | remaining binding | 94% |
| O=C1NC(=O)c2cc(Nc3ccc(F)cc3)c(Nc3ccc(F)cc3)cc21 | cell-free assay | 0.5 µM | remaining signal | 98.8% |
| COc1cc(Cl)c(C(=O)N[C@@H](CN[C@H]2CC[C@@H](N)CC2)Cc2ccc(C#N)cc2)cc1-c1ccc(CN[C@H](C)c2ccc(C)cc2)o1 | enzyme activity, inhibitor | 1 µM | remaining activity | 96% |
| CCN(CC)c1ccc(C2=NNC(=O)CC2C)cc1[N+](=O)[O-] (stereo not drawn) | enzyme activity, inhibitor | 10 µM | remaining activity | 107% |
| FC(F)(F)Oc1cccc(-c2cnc3ccc(-c4ccncc4)nn23)c1 | enzyme activity, inhibitor, radiometric | 5 µM | activity vs control | 58% |
| CCCS(=O)(=O)Nc1ccc(F)c(C(=O)c2c[nH]c3ncc(-c4ccc(Cl)cc4)cc23)c1F | enzyme activity, inhibitor | 1 µM | inhibition | < 10% |
| C[C@H](c1ccc(F)cc1)N(Cc1cccc(C(=O)O)c1)C(=O)c1cnc2ccccc2c1 | cell-free assay, competition with immobilised ligand | 1 µM | remaining binding | 100% |
| CCCOc1ccc(OC)c(F)c1C(=O)c1ccc(C(=O)N[C@@H]2CNC[C@H]2NC(=O)c2ccc3[nH]ncc3c2)cc1 | enzyme activity, inhibitor | 10 µM | remaining activity | 106% |
| O=C(Nc1cnn(-c2csc(C(=O)NC3COC3)c2)c1)Nc1c(F)cccc1Cl | enzyme activity, inhibitor | 5 µM | remaining activity | 109% |
| CS(=O)(=O)N1CCCC(NC(=O)[C@H](CCC2CCCCC2)NC(=O)c2ccc(CNC(=O)c3cnc4ccccn34)cc2)C1 (stereo partly drawn) | cell-free assay, competition with immobilised ligand | 0.1 µM | remaining binding | 94% |
| Cc1ccc(C(=O)Nc2ccc(CN3CCN(C)CC3)c(C(F)(F)F)c2)cc1C#Cc1cnc2cccnn12 | enzyme activity, inhibitor | 23.5 nM | remaining activity | 3.3% |
| CO[C@@H](C)c1c(Nc2ccc([C@H](N(C)C(=O)C3CCS(=O)(=O)CC3)C(F)(F)F)cc2)cnc2cc(Cl)nn12 | cell-free assay, competition with immobilised ligand | 1 µM | remaining binding | 89% |
| CN1CC(Oc2cnc(C#N)cc2-c2ccn3nc(NC(=O)C4CC4)cc3c2)C1 | enzyme activity, inhibitor | 1 µM | inhibition | 8% |
| O=C1Nc2ccc(Cl)cc2C1=Cc1cc(Cl)c(O)c(Cl)c1 | cell-free assay | 0.5 µM | remaining signal | 86.8% |
| Cc1nccc(COC(=O)N2C[C@@H]3[C@@H](CNC(=O)c4ccc5[nH]nnc5c4)[C@@H]3C2)n1 | cell-free assay, competition with immobilised ligand | 1 µM | remaining binding | 75% |
